Arrestin-AP2 inh = human beta-arrestin and AP2 interaction inhibition; FITC-arrestin peptide / GST-AP2 beads, flow cytometry; AP2 beta2 appendage carries R879A mutation; inhibition, % at 10 µM; hit rate 0.31% among 340,000; AID 504490;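 active = inhibition above a set limit, near 3 SD of compounds lacking own fluorescence, cut at about 54% in these data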;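 also: plate controls were DMSO wells for no effect and 5 µM unlabelled arrestin peptide for full effect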
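Material – GST-tagged AP2 beta2-adaptin appendage (R879A) on 4 µm glutathione beads · Probe or stimulus – fluorescein-tagged arrestin peptide at 50 nM final · Timing – 12 min plus 1 h, RT · Detection – bead flow cytometry, FITC channel · Read-out basis – inhibition as reduced fluorescein signal on beads, percent · Medium – PBS plus Tween 20 (0.05%) and BSA (0.1%)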
Pemphigus Ab inh = inhibitors of pemphigus antibody binding to human desmoglein-3. P32926. DSG3-coupled beads, scFv-anti-DSG3-GFP binding, flow cytometry; hits give low values. binding (percent of control), % at 10 µM. hit rate 0.48% among 310,000;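 active = binding more than 3 SD below its plate's average and above zero; inconclusive = below that plate limit but binding exactly zero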;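 also: hits lower antibody fragment binding to DSG3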
Efflux pump inh = blocks antifungal efflux pumps in multiplex yeast assay | inhibition, % at 10 µM | hit rate 0.44% among 330,000 | S. cerevisiae Candida pump triplex, Nile Red efflux;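 active = plate passing quality check with inhibition over a set limit, or well fluorescence over plate mean plus 4 SD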;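 also: Nile Red retained in pooled yeast measured as flow cytometry median fluorescence; 0% = buffer negative control and 100% = Enniatin B positive control; higher means more Nile Red kept so more efflux inhibition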
Neddylation inh = cullin neddylation inhibition; P61081+Q13564; TR-FRET cullin neddylation, biochemical; inhibition, % at 25 µM; hit rate 0.58% among 360,000; in the data active = inhibition above about 36%
Neddyl conf = cullin neddylation inhibition, confirmation | AID 652217 | calls only at 25 µM | shares compounds with Neddylation inh | hit rate 13% among 1,800 | TR-FRET cullin neddylation biochemical assay; in the data active = inhibition above about 40%;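 also: neddylation substrate is the cullin 1 ring ligase complex with SKP2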
Numbers without * were called inactive; i = inactive; u = inconclusive; x = not tested or not shown; + = active, no number. An excerpt weighted towards active compounds, which were near 1.7% of everything screened.

SMILES	Arrestin-AP2 inh	Pemphigus Ab inh	Efflux pump inh	Neddylation inh	Neddyl conf
Cc1cccc(NC(=O)Cn2nc(-c3ccco3)ccc2=O)c1C	26	103	0	43*	x
Cc1ccc(S(=O)(=O)N(C)c2ccc(OCC(=O)N3CCCCC3)cc2)cc1	-2	103	0	1	x
CCOc1ccc(-c2cc(C(=O)N/N=C(\C)c3cccnc3)c3ccccc3n2)c(OCC)c1	6	96	0	52*	i
O=S(=O)(O)c1nc2ccccc2n1Cc1cccc2ccccc12	x	x	0	x	x
Cc1c(=O)n(OCc2ccccn2)c2ccccc2[n+]1[O-]	5	103	0	-6	x
CC(=O)Nc1ccc(N/C=C(\C=O)c2nc3ccccc3o2)cc1	-27	168	0	x	x
CC(NC(=O)c1cccc(N(C)C)c1)c1ccc(-n2ccnc2)cc1 (centres undefined)	10	100	0	41*	i
COc1ccc2c(c1OC)C(=O)N1C2SC[C@H]1C(=O)NC1CCCC1 (some centres undefined)	7	x	0	x	x
C/C(=N\NC(=O)CCCCCNC(=O)c1ccccc1)c1ccccc1O	-14	101	0	6	x
CCN(CC(=O)NCc1cccs1)C(=O)/C=C/c1cc(OC)c(OC)c(OC)c1	-18	106	x	39*	+
CCOC(=O)C1=C(COC(=O)CNC(=O)c2ccc(C)cc2)NC(=O)NC1C (centres undefined)	-9	94	0	1	x
Cc1cccc(-n2ncc3c(NC(C)C)ncnc32)c1	10	102	0	39*	i
Cc1cccc(-c2oc3ccccc3c2C#CCCO)c1	7	108	0	35	x
CN(C)CCCNC(=O)C[C@H]1C[C@H](C(=O)N2CCCCC2)[C@@]2(C)c3[nH]c4cc(-c5ccco5)ccc4c3CCN2C1=O	8	100	0	48*	i
CC(=O)Nc1cc(-c2ccsc2)cn2c(-c3ccc(F)cc3)cnc12	x	x	x	42*	i
COc1ccc(NC(=O)CN(C)S(=O)(=O)c2ccc(Br)s2)cc1OC	6	110	0	-24	x
C=C1c2nc3ccccc3n2C=C(c2ccc(C)cc2)N1c1ccccc1	31	100	x	x	x
COc1ccc(/C=C\c2cc(OC)c(OC)cc2CC[N+](C)(C)C)cc1OC	-20	95	0	43*	i
CC(C)(C)c1ccc(C(=O)N2CCN(c3ccc(N4CCOCC4)nn3)CC2)cc1	-5	107	0	52*	x
CCc1cc2c(=O)c(-c3nc4ccccc4n3C)c(C)oc2cc1OC(C)=O	5	109	0	41*	i
Cc1cccc(CNc2ncnc3ccc(-c4ccc5c(c4)OCCO5)cc23)c1	5	100	0	38*	i
Cc1cc(NC(=O)c2cccnc2)ccc1Br	0	95	0	-9	x
COC(=O)c1[nH]c2cccc(OC)c2c1NC(=O)CN1CCN(c2cccc(OC)c2)C(C)C1 (centres undefined)	9	107	0	48*	x
Cc1ccc(-n2nc3ccc(NC(=O)C(C)C)cc3n2)cc1	5	97	0	43*	i
COc1ccc(CCNC(=O)Cn2c(=O)n(-c3ccc(C)c(F)c3)c(=O)c3sccc32)cc1OC	23	99	0	0	x
SMILES	Arrestin-AP2 inh	Pemphigus Ab inh	Efflux pump inh	Neddylation inh	Neddyl conf
COc1ccc(S(=O)(=O)Nc2cccc(-c3ccc(N4CCCCCC4)nn3)c2)c(OC)c1	-10	88	0	-139	x
O=c1c(Cl)nc2cc(Cl)ccc2n1CCNc1ncc(C(F)(F)F)cc1Cl	6	99	0	0	x
Cc1ccccc1N(CC(=O)NC1CCCC1)C(=O)C1(C)CC(=O)N=C2C=CC=CN21 (centres undefined)	-3	x	0	x	x
O=c1c(Cl)c(N/N=C/c2ccc(Cl)cc2)cnn1-c1ccccc1	6	99	0	42*	i
COc1cc(OC)c(C(=O)O/N=C(\N)c2ccc(C)cc2)cc1OC	-7	107	0	10	x
N#CC1=C(N)N(c2ccc(Br)cc2)C2=C(C(=O)CCC2)C1c1cccnc1 (centres undefined)	16	x	0	42*	i
Nc1cccc2cc(S(=O)(=O)O)ccc12	1	84	x	46*	x
CC[n+]1c(/C=C/c2ccc(OC(C)=O)c(OC)c2)ccc2ccccc21	-10	107	0	-1	x
COc1cccc(/C=N/NC(=O)CSc2cccc3cccnc23)c1	5	107	0	46*	i
Cc1nc2scc(C)n2c(=O)c1S(=O)(=O)NCC1CCN(Cc2ccc(Cl)cc2)CC1	-7	102	0	45*	i
COCCNC(=O)CSc1ccc(-c2nc3ccccc3[nH]2)cn1	-2	95	0	49*	+
O=C(O)c1sc2cc(C(F)(F)F)cnc2c1-c1cccs1	22	105	0	41*	+
CCOC(=O)C1=NNC(C(=O)c2ccc(OC)cc2)C1c1ccccc1 (centres undefined)	1	96	0	-5	x
Cn1c(=O)c2cc3ccccc3nc2n(C)c1=O	9	x	0	48*	+
N#Cc1ccccc1OCC(=O)N1N=C(c2cccs2)CC1c1ccco1 (centres undefined)	0	96	0	51*	i
CCOC(=O)c1oc2cc(C)cc(C)c2c1C	3	115	0	11	x
O=C1Nc2ccc(S(=O)(=O)N3CCCC3)c3cccc1c23	6	98	0	40*	i
CC(C)(C)c1ccc(C(=O)NCCC(=O)NC2=NCCS2)cc1	7	u	0	4	x
CCOC(=O)C(=CNc1ccc(O)c(C(=O)OC)c1)C(=O)OCC	6	102	0	43*	i
Cc1cc2oc(=O)cc(CNc3ccccc3F)c2cc1O	-7	100	0	-7	x
COc1ccc(NC(=O)c2ccc(S(=O)(=O)N3CCCCC3)cc2)c(OC)c1	9	101	0	-6	x
C#CCSc1ncc(S(=O)(=O)c2ccccc2)c(=O)[nH]1	-10	100	0	5	x
O=C(CN1C(=O)NC(c2ccccc2)(c2ccccc2)C1=O)NCc1ccc(F)cc1	-5	114	0	-9	x
COCCCNC(=O)CCC(=O)Nc1ccc2nc(N3CCOCC3)cc(C)c2c1	4	x	0	x	x
O=C(Nc1ccc2c(c1)oc1ccccc12)c1ccncc1	0	-8.2*	0	x	x
O=C(O)[C@@H]1Cc2c([nH]c3ccccc23)C2CCC(=O)N21 (some centres undefined)	1	98	0	52*	i
Cc1cc(-c2n[nH]c(=S)n2/N=C/c2ccc(Br)s2)n[nH]1	-19	99	0	-16	x
CCOCCCNC(=O)C(NC(=O)c1ccccc1O)c1ccc(Cl)cc1 (centres undefined)	-9	101	0	43*	x
CCOc1ccc(/C=C2\CCC(C3CCCC3)C2=O)cc1 (centres undefined)	1	94	0	-5	x

Screening data deposited in PubChem BioAssay by several laboratories.
